Assay outcomes deposited in PubChem by several laboratories.
CHOP UPR activ = activators of apoptotic CHOP UPR arm, primary screen, cell-based, CHO-CHOP luciferase reporter, luminescence, uHTS; UPR activation; percent of tunicamycin response over DMSO baseline; activation, % at 10 µM; 330,000 compounds, 0.34% hits; AID 449763, 2010;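 active means at 10 µM dose, activation of 40% or more, normalized to positive control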;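 further: 100% = tunicamycin at 10 µg/mL and 0% = DMSO alone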
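measured by = luciferase luminescence | assay system = CHO-CHOP cells, stable luciferase reporter of PERK-eIF2a-CHOP signalling | amount = 500 reporter cells seeded per well | timing = 6 h compound exposure at 37 °C after overnight seeding | controls = positive tunicamycin 10 µg/mL, negative DMSO alone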
ABHD5-PLIN5 inh = ABHD5-PLIN5 interaction inhibitors, primary screen, cell lysate, split luciferase complementation, luminescence | Perilipin-5 (Homo sapiens) + 1-acylglycerol-3-phosphate O-acyltransferase ABHD5 (Homo … | Split G. princeps luciferase complementation, 4 h | inhibition, % at 4 µM | 360,000 compounds, 0.78% hits;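 active means inhibition above the mean inhibition across every tested compound plus 3 SD, cut at about 22% in these data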;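 further: 0% = DMSO only wells and the 100% control is not disclosed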
Target sequence (Q00G26 whole entry, looked up): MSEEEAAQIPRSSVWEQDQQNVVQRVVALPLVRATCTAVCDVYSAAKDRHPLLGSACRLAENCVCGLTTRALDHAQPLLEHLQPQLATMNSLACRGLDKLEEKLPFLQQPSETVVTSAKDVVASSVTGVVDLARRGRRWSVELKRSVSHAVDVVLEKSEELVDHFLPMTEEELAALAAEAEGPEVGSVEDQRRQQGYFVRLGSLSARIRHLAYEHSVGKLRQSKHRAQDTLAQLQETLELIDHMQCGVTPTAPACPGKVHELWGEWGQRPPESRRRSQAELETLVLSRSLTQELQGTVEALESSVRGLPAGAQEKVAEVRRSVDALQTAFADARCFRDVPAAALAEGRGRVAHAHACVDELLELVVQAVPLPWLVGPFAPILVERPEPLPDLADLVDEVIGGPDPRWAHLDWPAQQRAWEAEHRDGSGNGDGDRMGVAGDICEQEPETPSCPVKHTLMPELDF
Target sequence (Q8WTS1 whole entry, looked up): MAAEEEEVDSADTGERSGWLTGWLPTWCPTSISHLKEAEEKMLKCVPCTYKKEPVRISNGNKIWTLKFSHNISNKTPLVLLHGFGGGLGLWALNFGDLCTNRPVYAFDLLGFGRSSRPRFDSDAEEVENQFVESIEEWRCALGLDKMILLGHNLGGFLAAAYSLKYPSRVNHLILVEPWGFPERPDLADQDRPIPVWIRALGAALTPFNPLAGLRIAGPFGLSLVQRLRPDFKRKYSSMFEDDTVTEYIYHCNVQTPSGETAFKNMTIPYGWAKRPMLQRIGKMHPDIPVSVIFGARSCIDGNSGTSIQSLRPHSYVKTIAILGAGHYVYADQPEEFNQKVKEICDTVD
XBP1 UPR activ = activators of adaptive XBP1 UPR arm, primary screen, cell-based, CHO-XBP1 luciferase reporter, luminescence, uHTS; 330,000 compounds, 0.33% hits; AID 463104, 2010; IRE1-XBP1 UPR activation; percent of tunicamycin response, DMSO as zero; activation, % at 20 µM;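 active means versus positive control, 20 µM dose yields 30% or more activation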;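 further: 100% = tunicamycin at 10 µg/mL and 0% = DMSO only wells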
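incubation = overnight seeding at 37 °C, 6 h compound treatment at 37 °C | assay system = CHO-XBP1 cells stably carrying IRE1-XBP1-driven luciferase reporter | input = 1000 cells per well | detection = luciferase luminescence | dosing = single point, 20 µM final compound, 1% DMSO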
Exocytosis inh = LAMP-1 surface exposure blockers, TALL-104 cells – cell-based, flow cytometry, MLPCN library, primary screen; 360,000 compounds, 0.66% hits; TALL-104 LAMP-1 surface exposure; cells stimulated with thapsigargin and PMA; inhibition, % at 10 µM;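 active means inhibition above about 55%, limit read from the data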
Mdm2-MdmX inh = inhibitors of human Mdm2-MdmX association, primary screen, cell-based, luminescence, split luciferase, SaOS-2, uHTS | Protein Mdm4 (Homo sapiens) + E3 ubiquitin-protein ligase Mdm2 (Homo sapiens), … | SaOS-2 split-luciferase Mdm2/MdmX complementation | inhibition, % at 8 µM | 330,000 compounds, 3% hits | AID 485346, 2010;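 active means inhibition of at least 50% at 8 µM in the primary screen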
Mdm2 MdmX conf = Mdm2-MdmX complex disruptors, retested hits, confirmation, luminescence, single concentration; 10,000 compounds, 55% hits; Mdm2-MdmX binding, luminescent assay; inhibition, % at 8 µM; shares compounds with Mdm2-MdmX inh; in the data active means inhibition above about 40%
Full FLuc ctr = full-length luciferase signal inhibition, confirmation, counter-screen for Mdm2/MdmX interaction inhibitor project, cell-based, single concentration, SaOS-2; shares compounds with Mdm2-MdmX inh; SaOS-2 full-length luciferase counterscreen, luminescence; inhibition, % at 8 µM; 6,200 compounds, 77% hits; AID 504607, 2011;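 active means mean inhibition at 8 µM reaching about 37%, which flags the compound as non-specific, limit read from the data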;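 further: p53-null SaOS-2 cells with luciferase driven by a doxycycline-inducible promoter; compound on cells about two nights before reading with doxycycline added after day one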
An asterisk follows results filed as active; · = not tested or not shown. Most compounds without a hit are left out; they make up all but 4% or so of the library.

SMILES	CHOP UPR activ	ABHD5-PLIN5 inh	XBP1 UPR activ	Exocytosis inh	Mdm2-MdmX inh	Mdm2 MdmX conf	others
c1ccc2c(c1)nnn1c3ccccc3nc21	-2	·	-1	·	-129	·
COc1cccc(-n2c(SCC(=O)N3CCOCC3)nc3c([nH]c4ccccc43)c2=O)c1	-1	0	4	-4	65*	13
CC1CCN(c2ccc(-c3cccc(NC(=O)C(F)(F)F)c3)nn2)CC1	-11	6	-12	3	73*	69*	Full FLuc ctr=36*
CCN(CC)S(=O)(=O)c1cccc(NC(=O)Nc2cccc(C(F)(F)F)c2)c1	10	-12	8	7	68*	93*	Full FLuc ctr=52*
O=C1/C(=C/c2cccc(Br)c2)SC(=S)N1CCC(=O)N(CCO)c1ccccc1	-1	1	-1	-1	52*	11
N#Cc1ccsc1NC(=O)c1ccc(Cl)c([N+](=O)[O-])c1	4	4	2	3	61*	56*	Full FLuc ctr=112*
COc1ccc(Oc2nnc(C)c3ccccc23)cc1	3	5	2	5	-102	·
Cn1nc(C(F)(F)F)c(C#N)c1N1CCN(c2ccccc2)CC1	0	-4	-1	3	41	·
COCCNC(=O)CCCn1c(=O)c2cc(OC)c(OC)cc2n(CC(=O)Nc2ccc(C)c(F)c2)c1=O	0	0	-4	-1	-2	·
CC(Nc1nc(-c2ccncc2)nc2ccccc12)c1ccccc1 (configuration not stated)	1	-3	5	31	34	·
O=C(Nc1ccccc1N1CCOCC1)c1cc(-c2ccncc2)nc2ccccc12	1	3	4	1	55*	38	Full FLuc ctr=82*
Cc1cccc(C2CC(c3ccc(F)cc3)Nc3nc(N)nn32)c1 (configuration not stated)	0	0	-2	-2	14	·
CCOC(=O)c1c(C)n(-c2ccc(OC)cc2)c2ccc(O)c(CN(C)C)c12	4	17	-1	16	64*	44*	Full FLuc ctr=54*
Cc1ccc(-c2nn3c(C)nnc3c3ccccc23)cc1S(=O)(=O)NCc1ccco1	0	-1	2	1	47	·
COc1cc(NC(=O)c2csc(N)n2)cc(C(=O)Nc2cccc(C(F)(F)F)c2)c1	4	-5	1	-2	59*	57*	Full FLuc ctr=60*
O=C(Cn1nc(-c2ccccc2)ccc1=O)Nc1ccc(-n2cnnn2)cc1	1	1	0	0	31	·
CCc1cc2c(SCC(=O)NC3CCS(=O)(=O)C3)ncnc2s1 (configuration not stated)	0	11	-1	0	-12	·
O=[N+]([O-])c1cc(C(F)(F)F)ccc1NCCCCNS(=O)(=O)c1ccc(Cl)cc1	-1	-2	-1	4	23	·
Cc1ccccc1NC(=S)N/N=C1\CC(C)(C)Oc2ccc(O)cc21	0	3	1	2	51*	6
O=C(O/N=C(\c1ccccc1)c1ccncc1)c1ccccc1F	3	3	0	-2	9	·
COc1ccc2c(c1)sc1nc(-c3ccccc3)cn12	-10	-9	-11	10	84*	70*	Full FLuc ctr=114*
COc1ccc(-c2csc3ncnc(NCCCO)c23)cc1	-3	-1	3	8	46	·
CCc1nc(Sc2nnnn2-c2ccccc2)c2c3c(sc2n1)CCCC3	1	-6	0	-3	93*	84*	Full FLuc ctr=52*
Cc1ccc(-c2csc(NC(=O)COc3ccc(N(C)S(=O)(=O)c4ccc(C)cc4)cc3)n2)cc1	-1	-2	-3	-7	10	·
O=C(CSc1nc(-c2ccco2)cc(C(F)(F)F)n1)Nc1ccc2c(c1)CCC2	3	18	4	1	52*	61*	Full FLuc ctr=45*
SMILES	CHOP UPR activ	ABHD5-PLIN5 inh	XBP1 UPR activ	Exocytosis inh	Mdm2-MdmX inh	Mdm2 MdmX conf	others
Cc1cccc(/C(N)=N/OC(=O)c2ccncc2)c1	4	-2	-1	1	-105	·
C(=N\N1CCN(Cc2cccc3ccccc23)CC1)/c1cccnc1	-1	-21	-1	-1	1	·
COc1ccc(OC)c(N(/C(N)=N/c2nc(C)cc(C)n2)S(=O)(=O)c2ccc(NC(C)=O)cc2)c1	11	3	5	1	63*	25	Full FLuc ctr=90*
COc1ccc(C2C3=C(CCCC3=O)N(CC(=O)O)C3=C2C(=O)CCC3)cc1Cl	3	-1	1	4	5	·
CN=C1SC(CC(=O)Nc2ccccc2F)C(=O)N1C (configuration not stated)	-1	-4	0	-1	15	·
O=C(Cn1cnc([N+](=O)[O-])c1)Nc1cc(Oc2ccc(Cl)cc2Cl)cc([N+](=O)[O-])c1	0	-4	-3	5	56*	26
COc1cc(NC(=O)c2cc(-c3ccccc3)nc3c2cnn3C(C)C)cc(OC)c1OC	5	0	-8	-3	63*	28
Cc1cc(NC(=O)COC(=O)c2oc3c(ccc4ccccc43)c2C)no1	-1	9	1	0	59*	31	Full FLuc ctr=59*
Nc1nc(NCC(=O)O)nc(NC2CCCCC2)c1[N+](=O)[O-]	-1	0	-5	4	11	·
O=C1CCCN1CN(C(=O)c1ccccc1)c1ccccc1	1	2	-5	-4	7	·
Cc1nc(SCC(=O)NCC2CCCO2)c2cc(-c3ccccc3)sc2n1 (configuration not stated)	2	6	2	1	71*	15
Cn1ncc(SCc2ccccc2)c(Cl)c1=O	2	0	-5	-6	52*	18
